Data set [1] relates to Mus musculus. Description: Tissue distribution in BDF1 female mice bearing an implanted lewis lung tumor after intravenous injection in muscle at 0.25 h. The class given is ADME, organism-based. As to conditions: in vivo. The essentials: (§1)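 Female BDF₁ mice (18–20 g) carrying transplanted Lewis lung tumor received 23–193 kBq of the [2-¹⁴C]-labeled nucleoside in normal saline via tail vein. The compound was stored as a dry film and reconstituted just before use. Animals were killed at set times, and tissue ¹⁴C was measured by combustion and liquid scintillation. Values are mean ± SD % injected dose per gram of wet tissue, n = 6.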

The test system of data set [2] is Mus musculus. The experiment in a line: Tissue distribution in BDF1 female mice bearing an implanted lewis lung tumor after intravenous injection in bone at 0.25 h. The class given is ADME, organism-based. As to conditions: in vivo. The essentials: (§2)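 Female BDF1 mice (18–20 g) with implanted Lewis lung tumor received the 2-14C compound by tail vein, 23–193 kBq in normal saline, reconstituted from a dry film just before use. Animals were killed at set times and tissues taken for 14C counting by combustion and liquid scintillation. Values are percent injected dose per gram wet tissue, mean ± standard deviation, six animals.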

Data set [3] deals with Mus musculus. The experiment in a line: Tissue distribution in BDF1 female mice bearing an implanted lewis lung tumor after intravenous injection in kidney at 0.25 h. Type of data set: ADME, organism-based. As to conditions: in vivo. The essentials: as §2
Data set [4] relates to Mus musculus. Description: Tissue distribution in BDF1 female mice bearing an implanted lewis lung tumor after intravenous injection in stomach at 0.25 h. The class given is ADME, organism-based. As to conditions: in vivo. The essentials:
as §1

The test system of data set [5] is Mus musculus. The experiment in a line: Tissue distribution in BDF1 female mice bearing an implanted lewis lung tumor after intravenous injection in stomach at 0.5 h. Value in parentheses is organ to tumor ratio. Type of data set: ADME, organism-based. As to conditions: in vivo. The essentials:
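Female BDF₁ mice (18–20 g) with implanted Lewis lung tumor were given 23–193 kBq of the [2-¹⁴C] nucleoside in normal saline by tail vein. Tissue ¹⁴C was counted by combustion and liquid scintillation, with n = 6 per time point. The organ-to-tumor ratio was derived from the % injected dose per gram of wet tissue in the organ and in the tumor.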

The test system of data set [6] is Mus musculus. Description: Tissue distribution in BDF1 female mice bearing an implanted lewis lung tumor after intravenous injection in skin at 2 h. The class given is ADME, organism-based, Skin of body. As to conditions: in vivo. The essentials: as §1
Data set [7] has as its system Mus musculus. Description: Tissue distribution in BDF1 female mice bearing an implanted lewis lung tumor after intravenous injection in kidney at 0.25 h. The class given is ADME, organism-based. As to conditions: in vivo. The essentials:
as §2

Data set [8] deals with Mus musculus. The experiment in a line: Tissue distribution in BDF1 female mice bearing an implanted lewis lung tumor after intravenous injection in stomach at 0.25 h. The class given is ADME, organism-based. As to conditions: in vivo. The essentials:
as §1

For data set [9], the system named is Mus musculus. The experiment in a line: Tissue distribution in BDF1 female mice bearing an implanted lewis lung tumor after intravenous injection in stomach at 0.5 h. As to conditions: in vivo. Type of data set: ADME, organism-based. The essentials:
as §1

In data set [10] the test system is Mus musculus. The experiment in a line: Tissue distribution in BDF1 female mice bearing an implanted lewis lung tumor after intravenous injection in tumor at 1 h. Type of data set: ADME, organism-based. As to conditions: in vivo. The essentials: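 Female BDF1 mice (18–20 g) carrying a transplanted Lewis lung tumor were given 23–193 kBq of the [2-14C]-labelled nucleoside in normal saline by tail vein. Animals were killed at set times. Tissue 14C was counted by liquid scintillation, after combustion or directly. Values are percent of injected dose per gram wet tissue, as mean ± standard deviation of six animals.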

The subject of data set [11] is Mus musculus. The experiment in a line: Radioactive constituent of 5-fluorouracil in urine at 4 hr time interval after intravenous injection into BDF1 female mice bearing lewis lung tumor. Type of data set: ADME, organism-based. As to conditions: in vivo. The essentials:
(§3)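 Radiolabeled nucleoside given in normal saline by tail vein, 23–193 kBq per mouse, to female BDF1 mice (18–20 g) carrying transplanted Lewis lung tumor. Urine was collected when the animals were killed. Components were identified by reverse-phase HPLC with UV at 256 nm on urine spiked with reference compounds, matched to liquid scintillation counts of the eluate. Each is reported as a percent of total urine radioactivity.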

In data set [12] the test system is Mus musculus. The experiment in a line: Radioactive constituent of 5-fluorouracil in urine at 8 hr time interval after intravenous injection into BDF1 female mice bearing lewis lung tumor. As to conditions: in vivo. The class given is ADME, organism-based. The essentials:
as §3

The test system of data set [13] is Mus musculus. The experiment in a line: Radioactive constituent of other in urine at 0.5 hr time interval after intravenous injection into BDF1 female mice bearing lewis lung tumor. The class given is ADME, organism-based. As to conditions: in vivo. The essentials:
as §3

In data set [14] the test system is Mus musculus. The experiment in a line: Radioactive constituent of other in urine at 2 hr time interval after intravenous injection into BDF1 female mice bearing lewis lung tumor. As to conditions: in vivo. The class given is ADME, organism-based. The essentials: as §3
Data set [15] has as its system Mus musculus. Description: Radioactive constituent in urine at 0.5 hr time interval after intravenous injection into BDF1 female mice bearing lewis lung tumor. As to conditions: in vivo. Type of data set: ADME, organism-based. The essentials:
as §3

Data set [16] concerns Mus musculus. The experiment in a line: Radioactive constituent in urine at 4 hr time interval after intravenous injection into BDF1 female mice bearing lewis lung tumor. The class given is ADME, organism-based. As to conditions: in vivo. The essentials: as §3
The test system of data set [17] is Mus musculus. Description: Radioactive constituent in urine at 8 hr time interval after intravenous injection into BDF1 female mice bearing lewis lung tumor. Type of data set: ADME, organism-based. As to conditions: in vivo. The essentials: as §3
Data set [18] has as its system Mus musculus. The experiment in a line: Radioactive constituent of uracil in urine at 0.5 hr time interval after intravenous injection into BDF1 female mice bearing lewis lung tumor. The class given is ADME, organism-based. As to conditions: in vivo. The essentials:
as §3

The test system of data set [19] is Mus musculus. The experiment in a line: Radioactive constituent of uracil in urine at 2 hr time interval after intravenous injection into BDF1 female mice bearing lewis lung tumor. Type of data set: ADME, organism-based. As to conditions: in vivo. The essentials: as §3
The subject of data set [20] is Mus musculus. Description: Radioactive constituent of uracil in urine at 4 hr time interval after intravenous injection into BDF1 female mice bearing lewis lung tumor. As to conditions: in vivo. Type of data set: ADME, organism-based. The essentials: as §3
The test system of data set [21] is Mus musculus. The experiment in a line: Radioactive constituent of uracil in urine at 8 hr time interval after intravenous injection into BDF1 female mice bearing lewis lung tumor. As to conditions: in vivo. Type of data set: ADME, organism-based. The essentials: as §3
Data set [22] can be described thus: Total urine activity excreted at 0.5 hr was estimated from the measurement of loss of tissue activity. The class given is ADME, tissue-based.
A short description of data set [23]: Total urine activity excreted at 8 hr was estimated from the measurement of loss of tissue activity. Type of data set: ADME, tissue-based.
For data set [24], the system named is Mus musculus. The experiment in a line: Radioactive constituent of other in urine at 4 hr time interval after intravenous injection into BDF1 female mice bearing lewis lung tumor. The class given is ADME, organism-based. As to conditions: in vivo. The essentials:
as §3

The test system of data set [25] is Mus musculus. The experiment in a line: Radioactive constituent of 5-fluorouracil in urine at 2 hr time interval after intravenous injection into BDF1 female mice bearing lewis lung tumor. As to conditions: in vivo.

Structures are written as SMILES.

Regarding `O=c1[nH]c(=O)n([C@H]2O[C@@H](CO)[C@H](O)[C@H]2F)cc1Cl`, the Tissue distribution is given as 1.48 in the data set on Mus musculus [1]; 0.77 in the data set with Mus musculus [2]; 36.2 in the data set with Mus musculus [3]; 1.41 in the data set on Mus musculus [4]; 0.75 with Mus musculus [5].

For `O=c1[nH]c(=O)n([C@H]2O[C@@H](CO)[C@H](O)[C@H]2F)cc1F`, the Tissue distribution in the data set on Mus musculus [6] was determined as 0.06; in the data set with Mus musculus [7], 47.4; in the data set with Mus musculus [8] it was 2.18; with Mus musculus [9], 0.96; with Mus musculus [10] it was 2.24. Further, the Total radioactivity in the data set on Mus musculus [11] worked out at 16.3%; with Mus musculus [12] it was 4.5%; in the data set on Mus musculus [13], 5%; in the data set with Mus musculus [14], 5.4%; in the data set on Mus musculus [15], 90.7%; in the data set with Mus musculus [16], 63.4%. Moreover, the Total radioactivity with Mus musculus [17] was 52.4%; in the data set with Mus musculus [18] it was 1.4%; in the data set with Mus musculus [19], 3.3%; with Mus musculus [20], 7.3%; in the data set with Mus musculus [21], 4.5%; in the data set on Mus musculus [24] it was 23%. Moreover, the Total radioactivity with Mus musculus [25] is listed as 2.8%. Besides, the Total urine activity in data set [22] is 68%; in data set [23], 0.2%.

Source of the values: ChEMBL document CHEMBL1123716, “Synthesis and tumor uptake of 5-halo-1-(2'-fluoro-2'-deoxy-beta-D-ribofuranosyl)[2-14C]uracils” (J Med Chem, 1987).
